Series [1] concerns the target T1, Amine oxidase [flavin-containing] B (Rattus norvegicus, UniProt P19643).
T1 sequence (P19643 whole entry): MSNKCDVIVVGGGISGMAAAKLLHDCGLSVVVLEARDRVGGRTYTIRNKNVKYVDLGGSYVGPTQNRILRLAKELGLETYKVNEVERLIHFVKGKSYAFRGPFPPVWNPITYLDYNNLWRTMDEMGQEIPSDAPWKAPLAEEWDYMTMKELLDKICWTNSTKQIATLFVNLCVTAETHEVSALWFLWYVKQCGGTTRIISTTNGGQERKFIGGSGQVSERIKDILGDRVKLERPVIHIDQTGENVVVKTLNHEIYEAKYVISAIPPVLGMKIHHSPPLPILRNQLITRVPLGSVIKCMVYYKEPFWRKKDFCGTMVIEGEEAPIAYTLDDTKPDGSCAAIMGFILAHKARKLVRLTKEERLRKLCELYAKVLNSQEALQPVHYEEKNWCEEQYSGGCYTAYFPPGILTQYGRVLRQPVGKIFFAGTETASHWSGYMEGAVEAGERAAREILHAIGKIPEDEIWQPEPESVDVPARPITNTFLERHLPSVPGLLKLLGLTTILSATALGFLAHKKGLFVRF
Nature of the series: Inhibition of MAO-B in Sprague-Dawley rat brain mitochondrial suspension using kynuramine as substrate at 20 uM incubated for 5 mins prior to substrate addition measured for 5 mins by spectrophotometry. Put shortly:
(§1)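 Crude brain mitochondria from male Sprague-Dawley rats (200–250 g), used at 1 mg/mL. Isoforms separated with clorgyline or (−)-L-deprenyl, both irreversible at 250 nM. 5 min preincubation with compound, final DMSO 5% (v/v). Kynuramine then added at 60 μM (KM), and 4-hydroxyquinoline formation was followed at 314 nm for 5 min. IC50 by nonlinear regression of inhibition vs −log concentration, or % inhibition at 10 or 20 μM. Mean of 2–3 independent experiments.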

Series [2] has as its target T2, Amine oxidase [flavin-containing] A (Rattus norvegicus, UniProt P21396).
T2 sequence (P21396 whole entry): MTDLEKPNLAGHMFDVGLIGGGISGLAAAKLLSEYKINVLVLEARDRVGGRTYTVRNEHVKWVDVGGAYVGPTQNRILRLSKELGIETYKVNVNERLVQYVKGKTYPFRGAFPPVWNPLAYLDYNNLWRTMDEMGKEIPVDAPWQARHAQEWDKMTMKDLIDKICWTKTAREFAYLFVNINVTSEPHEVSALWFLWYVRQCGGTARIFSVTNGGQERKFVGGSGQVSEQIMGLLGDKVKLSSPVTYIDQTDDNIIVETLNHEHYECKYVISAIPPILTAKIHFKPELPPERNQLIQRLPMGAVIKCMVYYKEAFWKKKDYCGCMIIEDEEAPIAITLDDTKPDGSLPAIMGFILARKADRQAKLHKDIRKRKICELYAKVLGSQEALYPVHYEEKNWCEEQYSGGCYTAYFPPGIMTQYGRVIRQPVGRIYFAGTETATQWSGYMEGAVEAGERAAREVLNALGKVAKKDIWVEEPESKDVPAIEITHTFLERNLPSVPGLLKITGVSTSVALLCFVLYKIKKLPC
Nature of the series: Inhibition of MAO-A in Sprague-Dawley rat brain mitochondrial suspension using kynuramine as substrate incubated for 5 mins prior to substrate addition measured for 5 mins by spectrophotometry.

In series [3] the target is T1, Amine oxidase [flavin-containing] B. Put plainly: Inhibition of MAO-B in Sprague-Dawley rat brain mitochondrial suspension using kynuramine as substrate at 10 uM incubated for 5 mins prior to substrate addition measured for 5 mins by spectrophotometry. Put shortly: as §1
For series [4], the target named is T2, Amine oxidase [flavin-containing] A. Put plainly: Inhibition of MAO-A in Sprague-Dawley rat brain mitochondrial suspension using kynuramine as substrate at 10 uM incubated for 5 mins prior to substrate addition measured for 5 mins by spectrophotometry. Put shortly:
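Male Sprague-Dawley rat brain (200–250 g) crude mitochondrial fraction, 1 mg/mL, stored at −40 °C in isotonic phosphate/KCl buffer pH 7.4. Selective irreversible inhibitors clorgyline and (−)-L-deprenyl (250 nM each) used to separate isoform activities. Test compound preincubated 5 min, final DMSO 5% (v/v). Kynuramine 90 μM (KM) added, 4-hydroxyquinoline formation read at 314 nm for 5 min. […] Mean of 2–3 independent experiments.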

Series [5] addresses T1, Amine oxidase [flavin-containing] B. Put plainly: Inhibition of MAO-B in Sprague-Dawley rat brain mitochondrial suspension using kynuramine as substrate incubated for 5 mins prior to substrate addition measured for 5 mins by spectrophotometry. An outline of the steps:
as §1

Series [6] concerns the target T2, Amine oxidase [flavin-containing] A. Nature of the series: Ratio of moclobemide IC50 to compound IC50 for Sprague-Dawley rat brain MAO-A.

As to `CNC(=O)/C=C1/COc2cc(OS(=O)(=O)c3ccc(C#N)cc3)ccc21`, the inhibition (commonly the share of the control response that was lost under treatment) at 20 µM in series [1] was determined as 10%. Half-maximal inhibition in series [2] (IC50) required 45 nM.
Turning to `O=C1COc2cc(OS(=O)(=O)c3cccc(Cl)c3)ccc21`, the results for the inhibition at 10 µM in series [3] and in series [4] were 0% and 17%, respectively.
Take `NCc1cc(=O)oc2cc(OS(=O)(=O)c3cccc(Cl)c3)ccc12`: the IC50 – broadly, the concentration that gives 50% inhibition – was found to be 3300 nM in series [5] and 997 nM in series [2].
In series [1], `CNC(=O)/C=C1/COc2cc(OS(=O)(=O)c3cccc(F)c3)ccc21` came in with an inhibition at 20 µM of 6%. Also, half-maximal inhibition in series [2] (IC50) required 41 nM.
`CNC(=O)/C=C1/COc2c1ccc(OS(=O)(=O)c1cccc(Cl)c1)c2C`: at 10 µM the inhibition in series [3] was 2%. Also, in series [2], half-maximal inhibition (IC50) was put at 24 nM.
With `CNC(=O)/C=C1/COc2cc(OS(=O)(=O)c3ccc(C(C)=O)cc3)ccc21`, the inhibition at 10 µM in series [3] is 0%. This compound came in with an IC50 in series [2] of 29 nM.
On to `CNC(=O)/C=C1/COc2cc(OS(=O)(=O)c3ccc(S(C)(=O)=O)cc3)ccc21`, for which, in series [3], 10 µM produced 0% inhibition. The IC50 in series [2] worked out at 19 nM.
In series [3], `CNC(=O)/C=C1/COc2cc(OS(=O)(=O)c3ccc(Cl)cc3)ccc21` came in with an inhibition at 10 µM of 6%. Besides, in series [2], it took 12 nM to reach half-maximal inhibition (IC50).
In turn, `CNC(=O)/C=C1/COc2cc(OS(=O)(=O)c3ccccc3)ccc21` yielded an inhibition at 10 µM in series [3] of 0%. For the same compound, the IC50 in series [2] was 34 nM.
The corresponding values for `CNC(=O)/C=C1/COc2cc(OS(=O)(=O)c3ccc(OC)cc3)ccc21` are 0% and 11 nM.
In the case of `CCNC(=O)/C=C1/COc2cc(OS(=O)(=O)c3cccc(Cl)c3)ccc21`, the inhibition at 10 µM in series [3] came out at 0%. The compound also showed an IC50 in series [2] of 4200 nM.
Turning to `CNC(=O)Cc1coc2cc(OCc3cccc(Cl)c3)ccc12`, the results for the IC50 in series [5] and in series [2] were 284 nM and 3100 nM, respectively.
`CNC(=O)/C=C1/COc2cc(OS(=O)(=O)c3cccc(C#N)c3)ccc21`: 10 µM produced 0% inhibition in series [3]. The compound further registered an IC50 in series [2] of 19 nM.
With `CCNC(=O)Cc1coc2cc(OS(=O)(=O)c3cccc(Cl)c3)ccc12`, the inhibition at 10 µM in series [3] was 0%; in series [4], 31%.
The corresponding values for `CNC(=O)c1cc(=O)oc2cc(OS(=O)(=O)c3cccc(Cl)c3)ccc12` are 9% and 8%.
As for `CNC(=O)Cc1coc2cc(OS(=O)(=O)c3cccc(Cl)c3)ccc12`, the inhibition at 10 µM in series [3] turned out to be 4%. This compound displayed a half-inhibitory concentration (IC50) in series [2] of 409 nM.
Take `CNC(=O)/C=C1/COc2cc(OS(=O)(=O)CCC(F)(F)F)ccc21`: the inhibition at 10 µM in series [3] was found to be 17%. The compound further yielded an IC50 in series [2] of 9.1 nM.
Turning to `CNC(=O)/C=C1/COc2c1ccc(OS(=O)(=O)c1ccc(C#N)cc1)c2C`, the inhibition at 10 µM in series [3] is 6%. The compound further returned an IC50 in series [2] of 15 nM.
`O=C(NCCN1CCOCC1)c1ccc(Cl)cc1` [MOCLOBEMIDE] came in with an inhibition at 10 µM in series [3] of 0%.
Consider `CNC(=O)/C=C1/COc2c1ccc(OS(=O)(=O)c1ccc(OC)cc1)c2C`, for which the “Ratio IC50” value in series [6] was found to be 1000. The inhibition at 10 µM in series [3] was found to be 0%. Further, the IC50 in series [2] stood at 7 nM.
`CNCc1cc(=O)oc2cc(OS(=O)(=O)c3cccc(Cl)c3)ccc12`: the concentration for half-maximal inhibition (IC50) was found to be 1700 nM in series [5] and 5300 nM in series [2].
For the compound `CNC(=O)/C=C1/COc2c1ccc(OS(=O)(=O)c1ccccc1)c2C`, the inhibition at 10 µM in series [3] is 5%. The IC50 in series [2] came out at 9.8 nM.
As for `CNC(=O)/C=C1/COc2cc(OS(=O)(=O)c3cccc(Cl)c3)ccc21`, the inhibition at 10 µM in series [3] was determined as 0%. Also, the IC50 in series [2] was 41 nM.
With `CC(C)NC(=O)/C=C1/COc2cc(OS(=O)(=O)c3cccc(Cl)c3)ccc21`, the results for the inhibition at 10 µM in series [3] and in series [4] were 1% and 14%, respectively.
Turning to `CNC(=O)/C=C1/COc2c1ccc(OS(=O)(=O)CCC(F)(F)F)c2C`, in series [3], the inhibition at 10 µM stood at 5%. The compound also gave an IC50 in series [2] of 11 nM.
The corresponding values for `CNC(=O)/C=C1/COc2cc(OS(=O)(=O)c3ccc([N+](=O)[O-])cc3)ccc21` are 13% and 37 nM.
Turning to `CNC(=O)/C=C1/COc2cc(OS(=O)(=O)c3ccc(Cl)s3)ccc21`, the inhibition at 10 µM in series [3] stood at 6%. Further, in series [2], the midpoint of inhibition, the IC50, lay at 16 nM.
On to `CNC(=O)/C=C1/COc2cc(OCc3cccc(Cl)c3)ccc21`, for which the IC50 in series [5] was determined as 36 nM; in series [2] it was 427 nM.
As for `CNC(=O)Cc1cc(=O)oc2cc(OS(=O)(=O)c3cccc(Cl)c3)ccc12`, the IC50 turned out to be 8300 nM in series [5] and 111 nM in series [2].

For the origin of these results see ChEMBL document CHEMBL2321669, “Discovery, biological evaluation, and structure-activity and -selectivity relationships of 6'-substituted (E)-2-(benzofuran-3(2H)-ylidene)-N-methylacetamides, a novel class of potent and selective monoamine oxidase inhibitors” (J Med Chem, 2013).
